From ChEMBL document CHEMBL3407407, “New mimetic peptides inhibitors of Αβ aggregation. Molecular guidance for rational drug design” (Eur J Med Chem, 2015)
The source made the active and inactive calls. The rule behind the calls is not given here.

Legend:
[1] = target: Amyloid-beta precursor protein (Homo sapiens) (UniProt P05067); experiment: Inhibition of amyloid beta(42) aggregation (unknown origin) at 0.75 to 100 uM after 7 days by thioflavin T fluorescence method
Method in brief: (§1)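 Aβ42 at 25 mM (so in the source) in PBS, concentration set by A280 (ε 1490 M-1 cm-1), incubated quiescent at 37 °C for 7 days with compound (range 0–3200 mM as printed, from DMSO; final DMSO 5%). Samples then mixed with […] for 10 min at room temperature. Excitation 450 nm, emission 470–560 nm. Independent triplicates averaged, buffer+ThT+compound background subtracted.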

[2] = target: Amyloid-beta precursor protein (Homo sapiens) (UniProt P05067); experiment: Inhibition of amyloid beta(42) aggregation (unknown origin) at 0.78 to 3200 uM after 1.5 hrs using anti-oligomer A11 antibody by dot blot analysis
Method in brief: (§2)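 Aβ42 at 25 mM (so in the source) was incubated quiescent at 37 °C for 1.5 h across a compound concentration range (5% DMSO) and spotted on nitrocellulose. For A11, blots were blocked in PBS/0.2% Tween-20, then taken through A11 (1:4000, Hepes pH 7.0, overnight 4 °C) and anti-rabbit-HRP. For DE2B4 (total Aβ), blots were blocked in PBS-Tween/5% milk, then DE2B4 1:20,000 overnight 4 °C and anti-mouse-HRP. Read-out was chemiluminescence.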

[3] = target: Amyloid-beta precursor protein (Homo sapiens) (UniProt P05067); experiment: Inhibition of amyloid beta(42) aggregation (unknown origin) assessed as A11-positive oligomer formation at 100 uM after 0.5 to 70 hrs by kinetic study
Method in brief: (§3)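 A11 dot-blot time course. Aβ42 at 25 mM (so in the source) was incubated at 37 °C with compound at 100 mM (so in the source), 5% DMSO vehicle (5% water for the reference). Aliquots were taken at 0.5, 1.5, 5, 20, 30, 55 and 70 h, spotted on nitrocellulose, then probed with A11 and anti-rabbit-HRP. Read-out was chemiluminescence.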

[4] = target: Amyloid-beta precursor protein (Homo sapiens) (UniProt P05067); experiment: Inhibition of amyloid beta(42) aggregation (unknown origin) at 100 uM after 7 days by transmission electron microscopy
Method in brief: (§4)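 Aβ42 at 25 mM (so in the source) was incubated with compound at 37 °C for 7 days. Aliquots were adsorbed for 1 min onto carbon-coated Formvar copper grids, then blotted, washed and negatively stained for transmission electron microscopy.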

[5] = target: Amyloid-beta precursor protein (Homo sapiens) (UniProt P05067); experiment: Inhibition of amyloid beta(42) aggregation (unknown origin) at 0.78 to 3200 uM after 1.5 hrs using anti-amyloid beta antibody DE2B4 by dot blot analysis; method in brief: as §2
[6] = target: Amyloid-beta precursor protein (Homo sapiens) (UniProt P05067); experiment: Inhibition of amyloid beta(42) aggregation (unknown origin) at 100 to 3200 uM after 1.5 hrs using anti-oligomer A11 antibody by dot blot analysis; method in brief: as §2
[7] = target: Amyloid-beta precursor protein (Homo sapiens) (UniProt P05067); experiment: Inhibition of amyloid beta(42) aggregation (unknown origin) at 100 uM after 5 hrs by thioflavin T fluorescence-based kinetic study
Method in brief: (§5)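 In situ ThT kinetics. Aβ42 at 25 mM (so in the source) in PBS was incubated at 37 °C in sealed wells with 15 mM ThT and compound at 100 mM (so in the source), diluted 20-fold from DMSO to 5% DMSO. Fluorescence was read at intervals with excitation 450 nm and emission 470–600 nm. Background was corrected for ThT plus vehicle, with or without compound.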

[8] = target: Amyloid-beta precursor protein (Homo sapiens) (UniProt P05067); experiment: Inhibition of amyloid beta(42) aggregation (unknown origin) at 100 uM up to 1.5 hrs by thioflavin T fluorescence-based kinetic study; method in brief: as §5
[9] = target: Amyloid-beta precursor protein (Homo sapiens) (UniProt P05067); experiment: Inhibition of amyloid beta(42) aggregation (unknown origin) after 7 days by thioflavin T fluorescence method; method in brief: as §1
[10] = target: Amyloid-beta precursor protein (Homo sapiens) (UniProt P05067); experiment: Inhibition of amyloid beta(42) aggregation (unknown origin) assessed as A11-positive oligomer formation at 100 uM up to 1.5 hrs by kinetic study; method in brief: as §3
[11] = target: Amyloid-beta precursor protein (Homo sapiens) (UniProt P05067); experiment: Inhibition of amyloid beta(42) aggregation (unknown origin) at 100 uM after 7 days by thioflavin T fluorescence method; method in brief: as §1
[12] = target: Amyloid-beta precursor protein (Homo sapiens) (UniProt P05067); experiment: Inhibition of amyloid beta(42) aggregation (unknown origin) at 100 to 3200 uM after 1.5 hrs using anti-amyloid beta antibody DE2B4 by dot blot analysis; method in brief: as §2
[13] = target: Amyloid-beta precursor protein (Homo sapiens) (UniProt P05067); experiment: Inhibition of amyloid beta(42) aggregation (unknown origin) at 3200 uM after 7 days by thioflavin T fluorescence method; method in brief: as §1
[14] = target: Amyloid-beta precursor protein (Homo sapiens) (UniProt P05067); experiment: Inhibition of amyloid beta(42) aggregation (unknown origin) at 100 to 3200 uM after 7 days by transmission electron microscopy; method in brief: as §4
[15] = target: Amyloid-beta precursor protein (Homo sapiens) (UniProt P05067); experiment: Inhibition of amyloid beta(42) aggregation (unknown origin) at 100 to 200 uM after 7 days by transmission electron microscopy; method in brief: as §4

Chain of Amyloid-beta precursor protein (Homo sapiens) (P05067 whole entry): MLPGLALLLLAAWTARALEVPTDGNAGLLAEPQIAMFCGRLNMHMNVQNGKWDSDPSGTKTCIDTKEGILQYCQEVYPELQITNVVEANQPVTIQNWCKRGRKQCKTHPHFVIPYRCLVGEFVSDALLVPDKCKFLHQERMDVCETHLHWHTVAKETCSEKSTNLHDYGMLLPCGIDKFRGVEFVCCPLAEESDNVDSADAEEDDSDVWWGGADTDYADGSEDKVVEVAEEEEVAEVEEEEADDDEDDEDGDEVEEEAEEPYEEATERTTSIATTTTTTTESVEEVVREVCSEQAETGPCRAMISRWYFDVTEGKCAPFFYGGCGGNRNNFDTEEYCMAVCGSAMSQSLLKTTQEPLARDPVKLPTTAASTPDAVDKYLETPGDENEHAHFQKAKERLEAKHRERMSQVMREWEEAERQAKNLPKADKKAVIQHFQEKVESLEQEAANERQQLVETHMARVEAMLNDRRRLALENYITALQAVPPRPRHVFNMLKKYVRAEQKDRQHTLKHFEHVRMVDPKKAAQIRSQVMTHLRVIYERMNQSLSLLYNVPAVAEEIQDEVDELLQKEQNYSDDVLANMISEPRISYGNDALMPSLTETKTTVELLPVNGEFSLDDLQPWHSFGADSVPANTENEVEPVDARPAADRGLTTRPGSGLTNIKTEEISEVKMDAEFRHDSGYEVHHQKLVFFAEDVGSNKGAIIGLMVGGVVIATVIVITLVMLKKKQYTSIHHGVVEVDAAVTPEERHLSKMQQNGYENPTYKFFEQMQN

inhibition [2]	inhibition [3]	inhibition [4]	inhibition [5]	inhibition [6]	inhibition [7]	inhibition [8]	inhibition [9]	inhibition [10]	inhibition [11]	inhibition [12]	Structure (SMILES)	other results
inactive	inactive	inactive	inactive	–	–	–	–	–	–	–	O=C(NCCCC[C@H](NC(=O)OCc1ccccc1)C(=O)O)OCc1ccccc1	inhibition [1]: inactive
inactive	inactive	inactive	inactive	–	–	–	–	–	–	–	O=C(NCCCC[C@H](NC(=O)OCC1c2ccccc2-c2ccccc21)C(=O)O)OCc1ccccc1	–
–	inactive	–	–	–	–	–	Dose-dependent effect	–	–	–	CNc1ccc(C(=O)N[C@@H](CCCCNC(=O)OCc2ccccc2)C(=O)O)cc1	inhibition [13]: Active; inhibition [14]: Active

Continued, compound first:

Structure (SMILES)	inhibition [2]	inhibition [3]	inhibition [4]	inhibition [5]	inhibition [6]	inhibition [7]	inhibition [8]	inhibition [9]	inhibition [10]	inhibition [11]	inhibition [12]	other results
O=C(NCCCC[C@H](NC(=O)OCc1ccccc1)C(=O)ON1C(=O)CCC1=O)OCc1ccccc1	–	Active	–	–	Active	inactive	Active	Dose-dependent effect	Active	Active	Active	–
O[C@H]1[C@H](O)[C@@H](O)[C@H](O)[C@@H](O)[C@@H]1O	–	inactive	–	–	–	–	–	–	–	–	–	–
CC(C)(C)OC(=O)N[C@@H](CCCCNC(=O)OCc1ccccc1)C(=O)ON1C(=O)CCC1=O	–	Active	–	–	Active	inactive	Active	Dose-dependent effect	Active	Active	Active	inhibition [15]: Active
